Assay results taken from ChEMBL document CHEMBL2434898, “New β-phospholactam as a carbapenem transition state analog: Synthesis of a broad-spectrum inhibitor of metallo-β-lactamases” (Bioorg Med Chem Lett, 2013).
The source made the active and inactive calls. The rule behind the calls is not given here.

Columns and labels:
[1] = Inhibition of Metallo-beta-lactamase NDM1 (unknown origin) assessed as inhibition of nitrocefin hydrolysis preincubated at 100 uM for 30 mins before substrate addition by spectrophotometry
Outline: (§1)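 Each enzyme (IMP-1, CcrA, Bla2, NDM-1 of subclass B1; L1 of B3) was pre-incubated with inhibitor in DMSO for 30 min, then substrate hydrolysis was measured. Results are given as percent inhibition.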

[2] = Inhibition of Metallo-beta-lactamase IMP-1 (unknown origin) assessed as inhibition of nitrocefin hydrolysis preincubated at 100 uM for 30 mins before substrate addition by spectrophotometry; outline: as §1
[3] = Inhibition of Metallo-beta-lactamase IMP-1 (unknown origin) assessed as inhibition of nitrocefin hydrolysis at 100 uM by spectrophotometry
Outline: (§2)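 Purified metallo-β-lactamases (subclass B1: IMP-1, CcrA, Bla2, NDM-1; B3: L1) were mixed with inhibitor dissolved in DMSO with no pre-incubation before the hydrolysis assay. Activity is reported as percent inhibition.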

[4] = Inhibition of Metallo-beta-lactamase NDM1 (unknown origin) assessed as inhibition of nitrocefin hydrolysis preincubated at 100 uM before substrate addition by spectrophotometry; conditions: TDE = time-dependent effect
[5] = Inhibition of Metallo-beta-lactamase L1 (unknown origin) assessed as inhibition of nitrocefin hydrolysis at 100 uM by spectrophotometry; outline: as §2
[6] = Inhibition of Metallo-beta-lactamase CcrA (unknown origin) assessed as inhibition of nitrocefin hydrolysis preincubated at 100 uM for 30 mins before substrate addition by spectrophotometry; outline: as §1
[7] = Inhibition of metallo-beta-lactamase L1 (unknown origin) assessed as inhibition of nitrocefin hydrolysis preincubated at 100 before substrate addition by spectrophotometry; conditions: TDE = time-dependent effect
[8] = Activation of metallo-beta-lactamase CcrA (unknown origin) assessed as hydrolysis of nitrocefin at 100 uM by spectrophotometry; outline: as §2
[9] = Inhibition of Metallo-beta-lactamase Bla2 (unknown origin) assessed as inhibition of nitrocefin hydrolysis preincubated at 100 uM before substrate addition by spectrophotometry; conditions: TDE = time-dependent effect
[10] = Inhibition of Metallo-beta-lactamase IMP-1 (unknown origin) assessed as inhibition of nitrocefin hydrolysis preincubated at 100 uM before substrate addition by spectrophotometry; conditions: TDE = time-dependent effect
[11] = Inhibition of Metallo-beta-lactamase Bla2 (unknown origin) assessed as inhibition of nitrocefin hydrolysis at 100 uM by spectrophotometry; outline: as §2
[12] = Inhibition of Metallo-beta-lactamase Bla2 (unknown origin) assessed as inhibition of nitrocefin hydrolysis preincubated at 100 uM for 30 mins before substrate addition by spectrophotometry; outline: as §1
[13] = Inhibition of Metallo-beta-lactamase CcrA (unknown origin) assessed as inhibition of nitrocefin hydrolysis preincubated at 100 uM before substrate addition by spectrophotometry; conditions: TDE = time-dependent effect
[14] = Inhibition of metallo-beta-lactamase L1 (unknown origin) assessed as inhibition of nitrocefin hydrolysis preincubated at 100 uM for 30 mins before substrate addition by spectrophotometry; outline: as §1
[15] = Activation of metallo-beta-lactamase NDM1 (unknown origin) assessed as hydrolysis of nitrocefin at 100 uM by spectrophotometry; outline: as §2

CC(=O)OC1C2CCC(C(=O)O)N2P1(=O)O (stereo not given)
inhibition [1]: 53% | inhibition [2]: 70% | inhibition [3]: 48% | inhibition [4]: tde | inhibition [5]: 37% | inhibition [6]: 69% | inhibition [7]: tde | Activity [8]: Active | inhibition [9]: tde | inhibition [10]: tde | inhibition [11]: 22% | inhibition [12]: 94% | inhibition [13]: tde | inhibition [14]: 70% | Activity [15]: Active
